Laboratory results: ChEMBL document CHEMBL5550111, “Design, synthesis and biological evaluation of aryloxy thiophosphoramidate triesters of anticancer nucleoside analogues” (Bioorg Med Chem, 2024)

Assays:
[1] = test system: SK-MES-1; assay: Cytotoxicity against human SK-MES-1 cells assessed as inhibition of cell viability incubated for 72 hrs by MTS assay; format: functional, cell-based; conditions: SK-MES-1, 72 h
How it was run: (§1)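 Cells seeded at 0.5 to 100 × 10^3 per well the day before treatment, then exposed for 72 h to 9 serial concentrations (3.16-fold dilutions, top 198 μM), in duplicate. MTS added for a final 4 h at 37 °C and absorbance read. IC50 is the concentration giving 50% loss of viability. MI% is the maximum inhibition over the tested range.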

[2] = test system: MIA PaCa-2; assay: Cytotoxicity against human MIA PaCa-2 cells assessed as maximum inhibition of cell viability upto 198 uM incubated for 72 hrs by MTS assay relative to control; format: functional; conditions: up to 198 µM
How it was run: (§2)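 Cells seeded at 0.5 to 100 × 10^3 per well the day before drug addition, then exposed to compound for 72 h. MTS added afterwards, with a further 4 h at 37 °C, and absorbance read. Tested in duplicate at 9 serial 3.16-fold dilutions, top concentration 198 μM. MI% is the maximum inhibition of viability across the tested range.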

[3] = test system: HepG2; assay: Cytotoxicity against human HepG2 cells assessed as inhibition of cell viability incubated for 72 hrs by MTS assay; format: functional, cell-based; conditions: HepG2, 72 h; how it was run: as §1
[4] = test system: RT112/84; assay: Cytotoxicity against human RT112/84 cells assessed as maximum inhibition of cell viability upto 198 uM incubated for 72 hrs by MTS assay relative to control; format: functional; conditions: up to 198 µM; how it was run: as §2
[5] = test system: SK-MES-1; assay: Cytotoxicity against human SK-MES-1 cells assessed as maximum inhibition of cell viability upto 198 uM incubated for 72 hrs by MTS assay relative to control; format: functional; conditions: up to 198 µM; how it was run: as §2
[6] = test system: HepG2; assay: Cytotoxicity against human HepG2 cells assessed as maximum inhibition of cell viability upto 198 uM incubated for 72 hrs by MTS assay relative to control; format: functional; conditions: up to 198 µM; how it was run: as §2
[7] = test system: RPMI-8226; assay: Cytotoxicity against human RPMI-8226 cells assessed as maximum inhibition of cell viability upto 198 uM incubated for 72 hrs by MTS assay relative to control; format: functional; conditions: up to 198 µM; how it was run: as §2
[8] = test system: MIA PaCa-2; assay: Cytotoxicity against human MIA PaCa-2 cells assessed as inhibition of cell viability incubated for 72 hrs by MTS assay; format: functional, cell-based; conditions: MIA PaCa-2, 72 h; how it was run: as §1
[9] = test system: RPMI-8226; assay: Cytotoxicity against human RPMI-8226 cells assessed as inhibition of cell viability incubated for 72 hrs by MTS assay; format: functional, cell-based; conditions: RPMI-8226, 72 h; how it was run: as §1
[10] = test system: NCI-H1975; assay: Cytotoxicity against human NCI-H1975 cells assessed as maximum inhibition of cell viability upto 198 uM incubated for 72 hrs by MTS assay relative to control; format: functional; conditions: up to 198 µM; how it was run: as §2
[11] = test system: RT112/84; assay: Cytotoxicity against human RT112/84 cells assessed as inhibition of cell viability incubated for 72 hrs by MTS assay; format: functional, cell-based; conditions: RT112/84, 72 h; how it was run: as §1
[12] = test system: OVCAR-3; assay: Cytotoxicity against human OVCAR-3 cells assessed as inhibition of cell viability incubated for 72 hrs by MTS assay; format: functional, cell-based; conditions: OVCAR-3, 72 h; how it was run: as §1
[13] = test system: HT-29; assay: Cytotoxicity against human HT-29 cells assessed as maximum inhibition of cell viability upto 198 uM incubated for 72 hrs by MTS assay relative to control; format: functional; conditions: up to 198 µM; how it was run: as §2
[14] = test system: OVCAR-3; assay: Cytotoxicity against human OVCAR-3 cells assessed as maximum inhibition of cell viability upto 198 uM incubated for 72 hrs by MTS assay relative to control; format: functional; conditions: up to 198 µM; how it was run: as §2
[15] = test system: COLO 205; assay: Cytotoxicity against human COLO 205 cells assessed as inhibition of cell viability incubated for 72 hrs by MTS assay; format: functional, cell-based; conditions: COLO 205, 72 h; how it was run: as §1
[16] = test system: HT-29; assay: Cytotoxicity against human HT-29 cells assessed as inhibition of cell viability incubated for 72 hrs by MTS assay; format: functional, cell-based; conditions: HT-29, 72 h; how it was run: as §1

C[C@H](NP(=O)(OC[C@H]1O[C@@H](n2cc(F)c(=O)[nH]c2=O)C[C@@H]1O)Oc1cccc2ccccc12)C(=O)OCc1ccccc1 (stereo partly specified) [FOSIFLOXURIDINE NAFALBENAMIDE]
IC50 [1]: 0.32 µM | Imax [2]: 96% | IC50 [3]: 24.5 µM | Imax [4]: 77% | Imax [5]: 77% | Imax [6]: 62% | Imax [7]: 93% | IC50 [8]: 1.47 µM | IC50 [9]: 5.9 µM | Imax [10]: 72% | IC50 [11]: 0.32 µM | IC50 [12]: 6.91 µM | Imax [13]: 81% | Imax [14]: 92% | IC50 [15]: 0.14 µM | IC50 [16]: 0.52 µM
